Measurements: ChEMBL document CHEMBL5649168, “Discovery of a selective catalytic p300/CBP inhibitor that targets lineage-specific tumours” (Nature, 2017)
pIC50, pKd: −log10 of the molar value. Blank lines part the entries; values can stand above or below the compound they belong to. The source made the active and inactive calls. No cut-off for these calls is given here.

Legend:
[1] = molecular target: T1, Histone acetyltransferase p300 (Homo sapiens, UniProt Q09472); assay: Inhibition of p300 HAT domain (unknown origin) using Biotin-C6-GRGKGGKGLGKGGAK as substrate pretreated with enzyme for 30 mins followed by incubation with substrate for 1 hr by radiometric scintillation proximity assay
[2] = molecular target: T2, CREB-binding protein/Histone acetyltransferase p300 (Homo sapiens, UniProt Q09472+Q92793); details: 22Rv1, dose 0.3-3 mM
[3] = molecular target: T2, CREB-binding protein/Histone acetyltransferase p300; assay: Inhibition of p300/CBP in human 22Rv1 cells assessed as reduction in H3K27Ac level incubated for 24 hrs by Hoechst 33342 staining based high content microscopy analysis; type: cell-based
Method in brief: (§1)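 Cells received an 8-point half-log dilution series from 10 µM. They were then fixed in 10% formaldehyde (10 min, RT), permeabilised with 0.1% Triton X-100 and blocked with 1% BSA for 1 h. Primary antibodies were applied overnight at 4 °C, followed by Alexa488 anti-rabbit, Alexa555 anti-mouse and Hoechst 33342 for 1 h. Fifteen fields per well were imaged and average mean intensity taken. EC50 came from a sigmoidal fit.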

MAO-A = MAO-A (Homo sapiens, UniProt P21397); assay: Inhibition of MAO-A (unknown origin) at 10 uM by radioligand binding assay relative to control
[4] = molecular target: Ca2+ channel (L, dihydropyridine site) (Homo sapiens, UniProt O60840+Q01668+Q13698+Q13936); assay: Inhibition of Ca2+ channel (L, dihydropyridine site) (unknown origin) at 10 uM by radioligand binding assay relative to control; type: protein assay
CREB-binding protein = CREB-binding protein (Homo sapiens, UniProt Q92793); assay: (§2) Inhibition of N-terminal 6His-Flag tagged CBP-BHC domain (1072 to 1859 residues) (unknown origin) expressed in Sf9 cells using the Bac-to-Bac baculovirus system under EDTA-free condition using biotinylated synthetic Histone-H4 peptide incubated for 30 mins followed by substrate addition and measured after 1hr by TR-FRET assay
[5] = molecular target: T2, CREB-binding protein/Histone acetyltransferase p300; assay: Inhibition of p300/CBP in human 22Rv1 cells assessed as reduction in H3K9Ac level incubated for 3 hrs by Hoechst 33342 staining based high content microscopy analysis; type: cell-based; method in brief: as §1
[6] = molecular target: T2, CREB-binding protein/Histone acetyltransferase p300; assay: Inhibition of p300/CBP in human 22Rv1 cells assessed as reduction in H3K18Ac level incubated for 3 hrs by Hoechst 33342 staining based high content microscopy analysis; type: cell-based; method in brief: as §1
[7] = molecular target: T1, Histone acetyltransferase p300; assay: as §2, with “p300-BHC” for “CBP-BHC”, “(1036” for “(1072”, “1822” for “1859”
Method in brief: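 TR-FRET acetylation of biotinylated histone H4 peptide. Buffer: 100 mM HEPES pH 7.9, 100 mM KCl, 40 µg/mL BSA, 1 mM DTT, 0.01% Triton X-100. The EDTA-free run used protein purified without EDTA and buffer without EDTA. Enzyme at 0.6 nM was preincubated 30 min with compound (3-fold series, 50 µM to 0.00075 µM). Substrates were 2 µM peptide and 0.5 µM acetyl-CoA, 1 h at room temperature. Read by Eu-anti-acetyl-H4 / ULight-streptavidin; IC50 from sigmoidal fit.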

MAO-B = MAO-B (Homo sapiens, UniProt P27338); assay: Inhibition of human recombinant MAO-B at 10 uM by radioligand binding assay relative to control
[8] = molecular target: T2, CREB-binding protein/Histone acetyltransferase p300; assay: Inhibition of p300/CBP in human PC-3 cells assessed as reduction in H3K27Ac level incubated for 3 hrs by Hoechst 33342 staining based high content microscopy analysis; type: cell-based
Method in brief: (§3)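 PC-3 cells were plated overnight on collagen I-coated plates. They were treated with an 8-point half-log series from 10 µM, then fixed in 10% formaldehyde, permeabilized in 0.1% Triton X-100 and blocked in 1% BSA. Mean intensity was imaged over 15 fields per well; EC50 from sigmoidal fit.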

[9] = molecular target: T2, CREB-binding protein/Histone acetyltransferase p300; assay: Inhibition of p300/CBP in human PC-3 cells assessed as reduction in H3K18Ac level incubated for 3 hrs by Hoechst 33342 staining based high content microscopy analysis; type: cell-based
[10] = molecular target: T2, CREB-binding protein/Histone acetyltransferase p300; assay: Inhibition of p300/CBP in human 22Rv1 cells assessed as reduction in H3K18Ac level incubated for 1 hr by Hoechst 33342 staining based high content microscopy analysis; type: cell-based; method in brief: as §1
[11] = molecular target: T2, CREB-binding protein/Histone acetyltransferase p300; assay: Inhibition of p300/CBP in human 22Rv1 cells assessed as reduction in H3K9Ac level incubated for 24 hrs by Hoechst 33342 staining based high content microscopy analysis; type: cell-based; method in brief: as §1
[12] = molecular target: T1, Histone acetyltransferase p300; assay: Binding affinity to recombinant human p300 HAT domain expressed in Escherichia coli BL21-CodonPlus(DE3)-RIL cells assessed as dissociation constant using CMLVELHTQSQDRF as substrate by surface plasmon resonance analysis
[13] = molecular target: T2, CREB-binding protein/Histone acetyltransferase p300; assay: Inhibition of p300/CBP in human 22Rv1 cells assessed as reduction in H3K9Ac level incubated for 1 hr by Hoechst 33342 staining based high content microscopy analysis; type: cell-based; method in brief: as §1
[14] = molecular target: T2, CREB-binding protein/Histone acetyltransferase p300; assay: Inhibition of p300/CBP in human PC-3 cells assessed as reduction in H3K9Ac level incubated for 3 hrs by Hoechst 33342 staining based high content microscopy analysis; type: cell-based; method in brief: as §3
[15] = molecular target: T2, CREB-binding protein/Histone acetyltransferase p300; assay: Inhibition of p300/CBP in human 22Rv1 cells assessed as reduction in H3K18Ac level incubated for 24 hrs by Hoechst 33342 staining based high content microscopy analysis; type: cell-based; method in brief: as §1

T1 sequence (Q09472 whole entry, the tested form may be a part): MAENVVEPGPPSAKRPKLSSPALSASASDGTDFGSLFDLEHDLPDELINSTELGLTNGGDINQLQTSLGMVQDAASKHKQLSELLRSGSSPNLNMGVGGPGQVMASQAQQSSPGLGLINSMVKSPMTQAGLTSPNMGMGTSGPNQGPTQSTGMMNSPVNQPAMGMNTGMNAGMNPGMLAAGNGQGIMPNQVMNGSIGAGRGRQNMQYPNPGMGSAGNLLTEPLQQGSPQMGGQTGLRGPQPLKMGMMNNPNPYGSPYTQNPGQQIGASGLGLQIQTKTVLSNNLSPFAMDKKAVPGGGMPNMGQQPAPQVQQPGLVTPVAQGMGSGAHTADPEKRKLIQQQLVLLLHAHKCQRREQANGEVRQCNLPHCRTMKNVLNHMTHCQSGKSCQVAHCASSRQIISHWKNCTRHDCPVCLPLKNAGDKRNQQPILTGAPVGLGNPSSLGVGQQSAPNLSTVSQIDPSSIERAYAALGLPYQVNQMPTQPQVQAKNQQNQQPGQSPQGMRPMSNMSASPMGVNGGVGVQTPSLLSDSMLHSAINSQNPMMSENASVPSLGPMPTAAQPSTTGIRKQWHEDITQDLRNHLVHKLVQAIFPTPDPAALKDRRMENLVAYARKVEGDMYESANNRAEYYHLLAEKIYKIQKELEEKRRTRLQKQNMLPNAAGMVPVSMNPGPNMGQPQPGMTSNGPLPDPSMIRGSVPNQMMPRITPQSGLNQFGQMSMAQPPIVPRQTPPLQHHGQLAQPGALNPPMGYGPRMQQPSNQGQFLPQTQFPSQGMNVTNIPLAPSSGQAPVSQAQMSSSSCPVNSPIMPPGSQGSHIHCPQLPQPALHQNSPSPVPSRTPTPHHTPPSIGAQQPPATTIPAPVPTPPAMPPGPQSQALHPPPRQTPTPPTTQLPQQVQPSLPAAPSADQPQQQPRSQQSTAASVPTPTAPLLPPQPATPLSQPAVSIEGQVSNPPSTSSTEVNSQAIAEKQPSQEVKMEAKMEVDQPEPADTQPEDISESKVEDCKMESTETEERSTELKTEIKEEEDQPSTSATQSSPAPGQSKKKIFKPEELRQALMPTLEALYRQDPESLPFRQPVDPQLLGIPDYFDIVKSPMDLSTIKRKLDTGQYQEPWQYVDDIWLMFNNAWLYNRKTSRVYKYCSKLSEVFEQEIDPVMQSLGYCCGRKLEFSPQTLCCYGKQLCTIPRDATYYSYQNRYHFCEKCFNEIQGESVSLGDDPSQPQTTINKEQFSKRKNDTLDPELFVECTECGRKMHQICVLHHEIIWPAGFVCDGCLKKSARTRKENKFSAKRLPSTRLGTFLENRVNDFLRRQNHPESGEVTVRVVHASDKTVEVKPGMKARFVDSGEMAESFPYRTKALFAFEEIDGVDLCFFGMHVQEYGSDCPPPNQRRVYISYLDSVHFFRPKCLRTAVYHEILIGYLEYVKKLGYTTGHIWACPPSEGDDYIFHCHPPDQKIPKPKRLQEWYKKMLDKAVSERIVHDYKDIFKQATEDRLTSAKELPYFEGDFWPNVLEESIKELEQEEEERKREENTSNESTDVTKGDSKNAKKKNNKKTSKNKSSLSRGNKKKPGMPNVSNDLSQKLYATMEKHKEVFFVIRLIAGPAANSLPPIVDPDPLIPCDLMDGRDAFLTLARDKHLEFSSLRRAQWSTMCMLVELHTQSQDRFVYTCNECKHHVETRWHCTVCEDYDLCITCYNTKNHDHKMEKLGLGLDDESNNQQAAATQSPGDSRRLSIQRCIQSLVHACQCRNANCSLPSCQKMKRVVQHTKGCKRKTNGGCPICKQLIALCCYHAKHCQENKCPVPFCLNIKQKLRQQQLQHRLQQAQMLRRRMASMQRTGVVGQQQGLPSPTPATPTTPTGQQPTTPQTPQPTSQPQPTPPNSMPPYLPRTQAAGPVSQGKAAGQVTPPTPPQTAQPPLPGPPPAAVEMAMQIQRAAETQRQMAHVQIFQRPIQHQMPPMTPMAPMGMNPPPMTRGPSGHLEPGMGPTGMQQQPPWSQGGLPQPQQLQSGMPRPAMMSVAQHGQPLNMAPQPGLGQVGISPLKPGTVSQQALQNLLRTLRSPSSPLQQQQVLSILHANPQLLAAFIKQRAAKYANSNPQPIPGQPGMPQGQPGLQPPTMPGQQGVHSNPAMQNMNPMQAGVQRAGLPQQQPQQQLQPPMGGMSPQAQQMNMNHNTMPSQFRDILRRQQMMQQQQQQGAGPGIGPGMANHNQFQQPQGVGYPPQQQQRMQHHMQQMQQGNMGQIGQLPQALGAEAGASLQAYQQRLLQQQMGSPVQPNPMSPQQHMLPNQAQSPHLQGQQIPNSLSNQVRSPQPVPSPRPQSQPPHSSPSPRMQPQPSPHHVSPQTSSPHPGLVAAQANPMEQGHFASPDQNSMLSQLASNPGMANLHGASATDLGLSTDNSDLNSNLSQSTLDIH
T2 sequence (Q09472 whole entry, looked up): as the sequence (Q09472 whole entry, the tested form may be a part) above
T2 sequence (Q92793 whole entry, looked up): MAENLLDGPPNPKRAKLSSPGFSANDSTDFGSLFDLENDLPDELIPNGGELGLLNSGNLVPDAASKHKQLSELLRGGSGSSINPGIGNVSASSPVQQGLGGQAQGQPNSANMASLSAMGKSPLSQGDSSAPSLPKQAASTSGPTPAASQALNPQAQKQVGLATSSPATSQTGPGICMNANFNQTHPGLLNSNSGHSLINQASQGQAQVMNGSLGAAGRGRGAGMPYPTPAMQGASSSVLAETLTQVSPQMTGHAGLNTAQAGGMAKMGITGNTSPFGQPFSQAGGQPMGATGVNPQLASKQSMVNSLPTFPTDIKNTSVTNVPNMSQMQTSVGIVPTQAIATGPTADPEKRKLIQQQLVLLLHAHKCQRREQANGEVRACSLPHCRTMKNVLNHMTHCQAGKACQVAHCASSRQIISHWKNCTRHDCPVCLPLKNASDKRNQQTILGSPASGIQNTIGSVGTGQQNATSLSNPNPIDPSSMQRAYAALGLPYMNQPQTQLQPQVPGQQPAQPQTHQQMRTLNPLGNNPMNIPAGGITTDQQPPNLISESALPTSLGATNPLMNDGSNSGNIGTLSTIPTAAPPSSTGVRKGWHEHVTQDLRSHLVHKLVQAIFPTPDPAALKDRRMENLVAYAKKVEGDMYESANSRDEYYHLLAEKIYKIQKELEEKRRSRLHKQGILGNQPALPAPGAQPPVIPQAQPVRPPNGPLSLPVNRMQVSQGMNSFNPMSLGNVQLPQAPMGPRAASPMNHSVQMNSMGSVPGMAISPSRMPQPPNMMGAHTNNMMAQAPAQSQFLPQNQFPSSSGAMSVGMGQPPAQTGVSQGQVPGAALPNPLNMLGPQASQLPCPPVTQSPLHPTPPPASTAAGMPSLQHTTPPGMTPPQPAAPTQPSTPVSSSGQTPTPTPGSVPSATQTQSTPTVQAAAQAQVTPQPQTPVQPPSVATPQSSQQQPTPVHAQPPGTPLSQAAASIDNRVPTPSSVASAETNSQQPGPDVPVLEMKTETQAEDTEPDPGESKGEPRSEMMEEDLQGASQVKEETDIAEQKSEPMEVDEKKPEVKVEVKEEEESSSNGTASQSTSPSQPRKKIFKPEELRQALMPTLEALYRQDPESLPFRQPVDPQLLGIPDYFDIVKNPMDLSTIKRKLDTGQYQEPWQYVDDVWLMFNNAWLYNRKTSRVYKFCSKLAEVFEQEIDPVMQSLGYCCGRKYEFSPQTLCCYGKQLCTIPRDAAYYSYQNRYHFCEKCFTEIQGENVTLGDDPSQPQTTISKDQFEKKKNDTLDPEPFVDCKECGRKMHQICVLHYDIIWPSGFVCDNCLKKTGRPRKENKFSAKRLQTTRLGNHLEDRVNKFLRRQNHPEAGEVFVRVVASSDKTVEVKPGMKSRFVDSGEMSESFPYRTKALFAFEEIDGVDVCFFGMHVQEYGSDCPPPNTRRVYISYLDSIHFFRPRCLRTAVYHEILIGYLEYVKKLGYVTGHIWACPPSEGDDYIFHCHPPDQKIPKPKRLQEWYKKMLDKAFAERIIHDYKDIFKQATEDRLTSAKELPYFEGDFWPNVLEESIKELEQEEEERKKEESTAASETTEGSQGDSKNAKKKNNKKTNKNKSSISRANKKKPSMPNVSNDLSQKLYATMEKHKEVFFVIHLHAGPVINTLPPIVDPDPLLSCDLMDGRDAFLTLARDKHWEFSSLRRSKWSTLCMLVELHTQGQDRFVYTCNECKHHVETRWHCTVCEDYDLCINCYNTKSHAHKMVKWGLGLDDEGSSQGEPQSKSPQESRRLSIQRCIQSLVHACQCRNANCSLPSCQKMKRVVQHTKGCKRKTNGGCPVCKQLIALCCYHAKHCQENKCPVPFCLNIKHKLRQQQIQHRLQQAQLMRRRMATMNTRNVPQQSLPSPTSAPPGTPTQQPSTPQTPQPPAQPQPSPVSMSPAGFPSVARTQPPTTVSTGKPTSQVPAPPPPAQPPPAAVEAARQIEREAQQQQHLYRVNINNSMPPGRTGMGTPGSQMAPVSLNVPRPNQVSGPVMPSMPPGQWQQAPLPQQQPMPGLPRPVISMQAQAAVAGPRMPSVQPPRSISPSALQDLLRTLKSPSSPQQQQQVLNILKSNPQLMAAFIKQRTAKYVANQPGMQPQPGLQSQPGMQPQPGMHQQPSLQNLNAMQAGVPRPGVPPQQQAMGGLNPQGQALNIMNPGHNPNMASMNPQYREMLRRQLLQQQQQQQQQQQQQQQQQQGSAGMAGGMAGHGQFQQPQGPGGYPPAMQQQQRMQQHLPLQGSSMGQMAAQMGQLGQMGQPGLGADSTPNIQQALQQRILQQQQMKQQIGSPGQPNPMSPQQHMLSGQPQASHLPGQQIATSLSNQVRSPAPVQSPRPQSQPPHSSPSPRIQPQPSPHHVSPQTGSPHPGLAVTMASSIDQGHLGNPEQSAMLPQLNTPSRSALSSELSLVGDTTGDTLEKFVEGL
Chain of CREB-binding protein (Q92793 whole entry, the tested form may be a part): as the sequence (Q92793 whole entry, looked up) above

INH [3]: > 10 µM | inhibition at 10 µM (MAO-A): 7% | inhibition at 10 µM [4]: -3% | pIC50 (CREB-binding protein): 5.04 | INH [5]: > 10 µM | INH [6]: > 10 µM | pIC50 [7]: < 5.00 | pIC50 [1]: < 4.30 | inhibition at 10 µM (MAO-B): 0% | EC50 [8]: > 10 µM | inhibition [8]: inactive | EC50 [9]: > 10 µM | INH [10]: > 10 µM | INH [11]: > 10 µM | pKd [12]: 4.70 | INH [13]: > 10 µM | EC50 [14]: > 10 µM | inhibition [14]: inactive | INH [15]: > 10 µM
SMILES: CNC(=O)Nc1ccc2c(c1)[C@@]1(CC2)OC(=O)N(CC(=O)N(Cc2ccc(F)cc2)[C@@H](C)C(F)(F)F)C1=O [A-486]

pIC50 [1]: 5.30
SMILES: C=C(C)[C@H](CC=C(C)C)C[C@]12C[C@H](CC=C(C)C)C(C)(C)[C@](CC=C(C)C)(C(=O)C(C(=O)c3ccc(O)c(O)c3)=C1O)C2=O

More lines, now with the values behind:

SMILES: CC(C1CC1)N(Cc1ccccc1)C(=O)CN1C(=O)NC(Cc2c[nH]c3ccccc23)C1=O (stereo not drawn)
pIC50 [1]: 5.29

SMILES: CNC(=O)c1ccc(N2C(=S)N(c3ccc(C#N)c(C(F)(F)F)c3)C(=O)C2(C)C)cc1F
inhibition [2]: inactive

SMILES: NS(=O)(=O)c1ccc(NC(=O)CN2C(=O)SC(=C3CCCCC3)C2=O)cc1
pIC50 [1]: 4.94
